Data as given in ChEMBL document CHEMBL1126989, “Synthesis and cytotoxicity of 1,6,7,8-substituted 2-(4'-substituted phenyl)-4-quinolones and related compounds: identification as antimitotic agents interacting with tubulin” (J Med Chem, 1993).
Values after ≈ are worked out from the molar mass of the structure shown.

Assays:
A549 = assay: Cytotoxicity in vitro expressed as 50% reduction in cell number after a 3-day incubation, in human lung carcinoma A-549 cell line; type: functional, cell-based; conditions: A549, 72 h
Summary of the method: (§1)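 Cell lines adapted to antibiotic-free RPMI-1640 with 10% fetal calf serum; ca. 1×10^5 cells per well, overnight stabilization, then serial dilutions added, quadruplicate per concentration; medium-only controls. After 3-4 days, MTT added and incubated overnight; formazan dissolved in DMSO, absorbance at 570 nm. EC50 calculated from two data points bracketing 50% growth inhibition. Actinomycin as positive control.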

KB = assay: Cytotoxicity in vitro expressed as 50% reduction in cell number after a 3-day incubation, in human epidermoid carcinoma KB cell line; type: functional, cell-based; conditions: 72 h; summary of the method: as §1
L1210 (1565) = assay: Cytotoxicity in vitro expressed as 50% reduction in cell number after a 3-day incubation, in murine leukemia L-1210 cell line; type: functional, cell-based; conditions: Mus musculus, 72 h; summary of the method: as §1
HCT-8 = assay: Cytotoxicity in vitro expressed as 50% reduction in cell number after a 3-day incubation, in human ileocecal carcinoma HCT-8 cell line; type: functional, cell-based; conditions: HCT-8, 72 h; summary of the method: as §1
P388 = assay: Cytotoxicity in vitro expressed as 50% reduction in cell number after a 3-day incubation, in murine leukemia P-388 cell line; type: functional, cell-based; conditions: Mus musculus, P388, 72 h; summary of the method: as §1
[1] = Percentage inhibition of colchicine binding(1: 1 ratio of inhibitor: colchicine); type: functional; conditions: concentration not given here
RPMI-7951 = assay: Cytotoxicity in vitro expressed as 50% reduction in cell number after a 3-day incubation, in human melanoma RPMI-7951 cell line; type: functional, cell-based; conditions: RPMI-7951, 72 h; summary of the method: as §1
Tubulin beta chain = Tubulin beta chain (Bos taurus, UniProt Q6B856); assay: Inhibition of tubulin polymerization; type: functional
Summary of the method: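 Bovine brain tubulin 1.0 mg/mL (10 μM) with 1.0 M repurified monosodium glutamate, 1.0 mM MgCl2, 4% DMSO and drug; preincubated 15 min at 37 °C, chilled, GTP added; turbidity at 350 nm after jump from 0 to 37 °C, followed 20 min.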

SF-539 [2] = assay: Inhibition of in vitro cell growth which reduces cell growth to 50% of level at start of experiment in CNS SF-539 cell line; type: functional, Homo sapiens
Summary of the method: (§2)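 NCI in vitro disease-oriented screen across about 60 human tumour cell lines. The value is the LC50-type level: the drug concentration that cuts cell number to 50% of the count at the start of the experiment. Values are averages of 2 assays.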

SF-539 [3] = assay: Inhibition of in vitro cell growth which reduces cell growth to level at start of experiment in CNS SF-539 cell line; type: functional, Homo sapiens
Tubulin (Bos taurus) [4] = target: T1, Tubulin (Bos taurus) (UniProt Q6B856+Q862L2+Q862F3); assay: Percentage inhibition of colchicine binding by derivatives of 2-phenyl-4-quinolone at the ratio of 10:1; type: protein assay; conditions: concentration not given here
COLO 205 [5] = assay: Inhibition of in vitro cell growth which reduces cell growth to level at start of experiment in colon COLO-205 cell line; type: functional, Homo sapiens
HCC 2998 [6] = assay: Inhibition of in vitro cell growth which reduces cell growth to level at start of experiment in colon HCC2998 cell line; type: functional, Homo sapiens
HCC 2998 [7] = assay: Inhibition of in vitro cell growth which reduces cell growth to 50% of level at start of experiment in colon HCC2998 cell line; type: functional, Homo sapiens; summary of the method: as §2
HT-29 [8] = assay: Inhibition of in vitro cell growth which reduces cell growth to level at start of experiment in colon HT-29 cell line; type: functional, Homo sapiens
[9] = (§3) Inhibition of in vitro cell growth which reduces cell growth to level at start of experiment in colon KM-20L2 cell line; type: functional, Homo sapiens
COLO 205 [10] = assay: Inhibition of in vitro cell growth which reduces cell growth to 50% of level at start of experiment in colon COLO-205 cell line; type: functional, Homo sapiens; summary of the method: as §2
HT-29 [11] = assay: Inhibition of in vitro cell growth which reduces cell growth to 50% of level at start of experiment in colon HT-29 cell line; type: functional, Homo sapiens; summary of the method: as §2
Tubulin (Bos taurus) [12] = target: T1, Tubulin (Bos taurus); assay: Percentage inhibition of colchicine binding by derivatives of 2-phenyl-4-quinolone at the ratio of 1:1; type: protein assay; conditions: concentration not given here
[13] = (§4) Inhibition of in vitro cell growth which reduces cell growth to 50% of level at start of experiment in colon KM-20L2 cell line; type: functional, Homo sapiens; summary of the method: as §2
Tubulin (Bos taurus) [14] = target: T1, Tubulin (Bos taurus); assay: Percentage inhibition of colchicine binding(10:1 ratio of inhibitor: colchicine); type: protein assay; conditions: concentration not given here
SF-539 [15] = assay: Inhibition of in vitro cell growth which reduces cell growth to 50% of level at start of experiment in CNS SF-539 cell line(<-4 in one experiment, >-4 in other experiment); type: functional, Homo sapiens; summary of the method: as §2
Tubulin (Bos taurus) [16] = target: T1, Tubulin (Bos taurus); assay: Percentage inhibition of colchicine binding(1:1 ratio of inhibitor: colchicine); type: protein assay; conditions: concentration not given here
KM-20L2 [17] = assay: as §3; type: functional, Homo sapiens
KM-20L2 [18] = assay: as §4; type: functional, Homo sapiens; summary of the method: as §2
COLO 205 [19] = assay: Inhibition of in vitro cell growth which reduces cell growth to 50% of level at start of experiment in colon COLO-205 cell line (<-4 in one experiment, >-4 in other experiment); type: functional, Homo sapiens; summary of the method: as §2

Sequence of Tubulin beta chain (Q6B856 whole entry): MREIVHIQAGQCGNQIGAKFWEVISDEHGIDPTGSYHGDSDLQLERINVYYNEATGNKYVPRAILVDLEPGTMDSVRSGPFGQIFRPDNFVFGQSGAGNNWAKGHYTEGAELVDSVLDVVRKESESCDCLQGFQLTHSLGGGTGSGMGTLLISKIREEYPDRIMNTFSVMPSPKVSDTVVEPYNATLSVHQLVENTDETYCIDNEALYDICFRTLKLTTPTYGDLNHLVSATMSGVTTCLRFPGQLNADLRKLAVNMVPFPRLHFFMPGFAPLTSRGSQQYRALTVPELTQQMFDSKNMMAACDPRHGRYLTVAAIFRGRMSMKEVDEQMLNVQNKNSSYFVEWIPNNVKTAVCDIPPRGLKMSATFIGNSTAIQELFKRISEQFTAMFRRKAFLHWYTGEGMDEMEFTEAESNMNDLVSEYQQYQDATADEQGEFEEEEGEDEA

SMILES	EC50 (A549)	EC50 (KB)	EC50 (L1210 (1565))	EC50 (HCT-8)	EC50 (P388)	EC50 (RPMI-7951)	IC50 (Tubulin beta chain)	also measured
CCCCOc1cc(-c2ccccc2)nc2ccccc12	> 10 µg/mL	3.8 µg/mL (≈ 13.7 µM)	> 10 µg/mL	> 10 µg/mL	> 10 µg/mL	–	–	–
COc1ccc(/C=C\c2cc(OC)c(OC)c(OC)c2)cc1O	–	–	–	–	–	–	–	inhibition [1]: 97%
Oc1ccc2nc(-c3ccccc3)cc(O)c2c1	8.14 µg/mL (≈ 34.3 µM)	0.41 µg/mL (≈ 1.73 µM)	0.83 µg/mL (≈ 3.5 µM)	7.75 µg/mL (≈ 32.7 µM)	2.86 µg/mL (≈ 12.1 µM)	3.92 µg/mL (≈ 16.5 µM)	16 µM	–
Cc1ccc2nc(-c3ccccc3)cc(O)c2c1	0.53 µg/mL (≈ 2.25 µM)	0.55 µg/mL (≈ 2.34 µM)	0.72 µg/mL (≈ 3.06 µM)	0.9 µg/mL (≈ 3.83 µM)	0.49 µg/mL (≈ 2.08 µM)	0.53 µg/mL (≈ 2.25 µM)	–	–
CC(C)Oc1cc(-c2ccccc2)nc2ccccc12	> 10 µg/mL	4.2 µg/mL (≈ 15.9 µM)	> 10 µg/mL	> 10 µg/mL	> 10 µg/mL	–	–	–
CN(C)CCOc1cc(-c2ccccc2)nc2ccccc12	> 10 µg/mL	> 4 µg/mL	> 10 µg/mL	> 10 µg/mL	> 10 µg/mL	–	–	–
COc1ccc2c(O)cc(-c3ccccc3)nc2c1	0.73 µg/mL (≈ 2.91 µM)	0.53 µg/mL (≈ 2.11 µM)	0.57 µg/mL (≈ 2.27 µM)	4.86 µg/mL (≈ 19.3 µM)	0.67 µg/mL (≈ 2.67 µM)	0.43 µg/mL (≈ 1.71 µM)	4.8 µM	–
Cn1c(-c2ccccc2)cc(=O)c2ccccc21	> 10 µg/mL	> 10 µg/mL	> 10 µg/mL	> 10 µg/mL	> 10 µg/mL	> 10 µg/mL	> 40 µM	–
COc1cccc2c(O)cc(-c3ccccc3)nc12	6.77 µg/mL (≈ 26.9 µM)	5.05 µg/mL (≈ 20.1 µM)	7.68 µg/mL (≈ 30.6 µM)	0.55 µg/mL (≈ 2.19 µM)	> 10 µg/mL	> 10 µg/mL	> 40 µM	–
Oc1cc(-c2ccccc2)nc2ccc(Cl)cc12	0.51 µg/mL (≈ 1.99 µM)	0.49 µg/mL (≈ 1.92 µM)	0.5 µg/mL (≈ 1.96 µM)	0.7 µg/mL (≈ 2.74 µM)	0.84 µg/mL (≈ 3.29 µM)	0.64 µg/mL (≈ 2.5 µM)	3.2 µM	LC50 (SF-539 [2]): >-4; TGI (SF-539 [3]): -5.4; inhibition (Tubulin (Bos taurus) [4]): 21%; TGI (COLO 205 [5]): -5.6; TGI (HCC 2998 [6]): -5; LC50 (HCC 2998 [7]): >-5; TGI (HT-29 [8]): -4.9; TGI [9]: -5.4; LC50 (COLO 205 [10]): -4; LC50 (HT-29 [11]): >-4; inhibition (Tubulin (Bos taurus) [12]): 6%; LC50 [13]: -4
Oc1cc(-c2ccccc2)nc2cc(F)ccc12	0.96 µg/mL (≈ 4.01 µM)	< 0.1 µg/mL	0.16 µg/mL (≈ 0.669 µM)	3.45 µg/mL (≈ 14.4 µM)	0.29 µg/mL (≈ 1.21 µM)	0.37 µg/mL (≈ 1.55 µM)	3.7 µM	inhibition (Tubulin (Bos taurus) [14]): 34%; TGI (SF-539 [3]): -6; LC50 (SF-539 [15]): >-4; TGI (COLO 205 [5]): -6.1; TGI (HCC 2998 [6]): -5.6; inhibition (Tubulin (Bos taurus) [16]): 7%; LC50 (HCC 2998 [7]): >-4; TGI (HT-29 [8]): -5.6; TGI (KM-20L2 [17]): -6.3; LC50 (HT-29 [11]): >-4; LC50 (KM-20L2 [18]): -5.6; LC50 (COLO 205 [19]): -4
COc1cc([C@@H]2c3cc4c(cc3[C@H](O)[C@H]3COC(=O)[C@H]23)OCO4)cc(OC)c1OC [PODOFILOX]	–	–	–	–	–	–	1.3 µM	–
COc1cc(-c2ccccc2)nc2ccccc12	> 10 µg/mL	> 10 µg/mL	> 10 µg/mL	> 10 µg/mL	4.5 µg/mL (≈ 19.1 µM)	–	–	–
